AP ELISA ortho: orthogonal test for alternative complement pathway inhibitors | Human serum alternative complement pathway, LPS-coated ELISA, C3 deposition; tested in compound mixtures | inhibition, % at 5 µM | actives 0.08% (n = 62,000) | AID 1235;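 active means inhibition above 30% in each of the two pooled mixtures holding the compound, so the lower value exceeds 30%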
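Test system: human serum alternative complement pathway, C3 deposition on LPS-coated wells; also added: Plate-bound LPS; doses: 5 µM per compound in ten-compound mixtures; schedule: 1 h at 37 °C; detection: Anti-C3 ELISA, OD 450 nm; evaluation: percent inhibition of C3 deposition onto LPS; repeats: two pool placements per compound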
DAT uptake mod: changed human dopamine transporter uptake under cocaine IC80; Q01959; LLC-PK1 hDAT cells, [14C]-dopamine uptake with cocaine IC80; actives deviate in either direction; B-score at 10 µM; actives 1.3% (n = 110,000);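 active means Z score or B-score, a plate-position-corrected score, falls beyond the plate's 99.7% confidence bounds, in either direction; inactive means both scores lie inside the 99.7% bounds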
Target sequence (Q01959 whole entry, looked up): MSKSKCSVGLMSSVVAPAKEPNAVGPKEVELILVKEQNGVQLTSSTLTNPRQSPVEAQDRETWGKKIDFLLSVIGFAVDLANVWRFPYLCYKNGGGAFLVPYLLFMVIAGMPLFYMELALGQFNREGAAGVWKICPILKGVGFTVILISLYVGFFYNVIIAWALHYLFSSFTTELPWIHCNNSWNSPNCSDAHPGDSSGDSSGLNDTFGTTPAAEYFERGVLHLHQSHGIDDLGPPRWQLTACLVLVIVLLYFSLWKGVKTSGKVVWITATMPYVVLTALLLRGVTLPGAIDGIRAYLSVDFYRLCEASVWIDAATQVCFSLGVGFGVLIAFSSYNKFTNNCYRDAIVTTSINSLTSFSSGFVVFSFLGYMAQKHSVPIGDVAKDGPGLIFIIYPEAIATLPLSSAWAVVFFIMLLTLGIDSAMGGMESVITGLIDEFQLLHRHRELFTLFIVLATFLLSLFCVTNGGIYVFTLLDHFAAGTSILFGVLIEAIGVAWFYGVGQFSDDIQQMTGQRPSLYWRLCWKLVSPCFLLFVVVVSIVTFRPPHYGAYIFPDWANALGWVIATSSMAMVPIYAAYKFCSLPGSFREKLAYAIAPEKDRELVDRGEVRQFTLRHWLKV
WNV NS2B-NS3 inh: blocks West Nile virus NS2B-NS3 protease activity; WNV NS2B-NS3 protease, fluorogenic substrate Ex360/Em465; stronger effect = lower value; P06935; AID 577; actives 0.18% (n = 65,000); z-score (concentration not given with the values); in the data active means z-score below about -3
D1 allo mod: allosterically modulates the human D1 dopamine receptor. HEK293 D1, CRE-luciferase, dopamine EC30 potentiation; actives deviate in either direction. actives 5.9% (n = 58,000). B-score at 10 µM. P21728;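 active means luminescence count or its row- and column-corrected plate score outside the 99.7% band of the plate's sample wells, on either side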
Numbers stand for hits; i = inactive; nt = no result given. The sample as a whole holds a higher share of hits than the screen did.

SMILES	AP ELISA ortho	DAT uptake mod	WNV NS2B-NS3 inh	D1 allo mod
CC1CCCN(Cc2c(O)ccc3c(=O)c(-c4nc5ccccc5s4)c(N)oc23)C1 (stereo unspecified)	nt	2.5	nt	nt
Cc1ccc(CN(c2ccc(C(=O)NCc3ccccn3)cc2)S(C)(=O)=O)cc1	nt	i	nt	nt
CCCCCCCOc1ccc(OC(=O)c2ccncc2)cc1	nt	i	nt	nt
CCCc1cc(=O)[nH]c(SCc2cc(Cl)ccc2OC(F)F)n1	nt	i	nt	nt
NC(=O)CSc1nnc(C2CC2)n1-c1ccccc1	nt	-9.3	nt	nt
COc1ccc(OC)c(CNC(=O)CCN2C(=O)COc3ccccc32)c1	i	1.6	i	i
FC(F)(F)c1cc(-c2ccco2)nc(NCCc2ccccc2)n1	nt	i	nt	nt
CCCNC(=O)C1(CC2CC(c3ccccc3)=NO2)CCN(C(=O)Cc2ccc(F)cc2)CC1 (stereo unspecified)	nt	i	nt	nt
CC(=O)Nc1ccc2oc(-c3ccccc3Br)nc2c1	i	nt	i	-2.8
Cc1cccc(NC(=O)CSc2nnc(CSc3nc(C)cc(C)n3)n2Cc2ccco2)c1	i	2.8	i	i
CN1[C@@H]2CC[C@H]1CC(OC(=O)C(CO)c1ccccc1)C2 (stereo partly specified)	nt	i	nt	nt
Cc1ccc(S(=O)(=O)NC2CCCC(C(=O)O)C2)cc1 (stereo unspecified)	i	i	i	i
O=c1c2cnn(-c3ccccc3)c2nnn1Cc1ccccn1	i	2.7	i	nt
Cc1onc(-c2ccccc2Cl)c1C(=O)Nc1nnc(-c2ccc(F)cc2)s1	i	2.7	i	nt
CCOC(=O)CCc1c(C)c2ccc(OCC(=O)N(CC)CC)c(C)c2oc1=O	i	2.7	i	i
Cc1nn(CCC#N)c(NC(=O)c2ccc(Cl)cc2)c1P(=O)(Nc1ccc([N+](=O)[O-])cc1)N1CCOCC1 (stereo unspecified)	nt	-5.6	nt	nt
CCOC(=O)c1c(NC(=O)CSc2nnc(C)s2)sc2c1CCC(CC)C2 (stereo unspecified)	nt	2.2	nt	nt
COC(C[C@H]1O[C@H]1[C@H](O)COCc1ccccc1)OC	nt	i	nt	nt
Cc1cc(C)n(-c2cc(N3CCN(C(=O)c4cccc(F)c4)CC3)ccc2[N+](=O)[O-])n1	nt	i	nt	nt
COc1ncnc2c1NC(=O)CS2	i	i	i	i
Cc1sc2ncnc(Oc3ccc(-n4ccnc4)cc3)c2c1C	i	2.5	i	nt
CCCNS(=O)(=O)c1ccc(OCC(=O)N2CCOCC2)cc1	nt	i	nt	nt
OC(CN1C2=NCCN2c2ccccc21)c1ccc(Br)cc1 (stereo unspecified)	i	i	i	-5
O=C(Nc1ccc(-c2nc3cccnc3s2)cc1)c1ccco1	i	i	i	-5
c1ccc(C2=Nn3c(nnc3-c3n[nH]c4c3CCC4)SC2)cc1	i	i	i	-3.6
SMILES	AP ELISA ortho	DAT uptake mod	WNV NS2B-NS3 inh	D1 allo mod
NS(=O)(=O)c1ccc(CCNC2CC(=O)N(Cc3ccccc3)C2=O)cc1 (stereo unspecified)	i	i	i	i
O=C1OCC2OC(O)C(O)C(O)C2OC(=O)c2cc(O)c(O)c(O)c2-c2c(O)c(O)c3oc(=O)c4c(c(O)c(O)c5oc(=O)c2c3c54)-c2c1cc(O)c(O)c2O (stereo unspecified)	nt	i	nt	nt
CC(=O)c1sc(NC(=O)C2(F)C(F)(F)C(F)(F)C(F)(F)C(F)(F)C2(F)F)nc1C	i	i	i	-2.1
CCOC(=O)c1c(NC(=O)c2cc(CC(C)C)on2)sc(C(C)=O)c1C	nt	i	nt	nt
O=S(=O)(Nc1nnc(-c2ccccc2)s1)c1ccc(Cl)cc1	i	-3	i	i
CCOC(=O)c1c(C)c(C(=O)NC2CCCCCC2)c(C)n1C	i	i	i	i
Cc1oc2c(CN(C)C)c(O)ccc2c(=O)c1-c1ccc2ccccc2n1	i	i	-3.1	i
Cc1ccc(-n2nnnc2SCc2nnc(-c3ccccc3Br)o2)c(C)c1	i	i	i	i
CCCCOc1ccc(-c2c(C#N)c(N)nc(SCC(N)=O)c2C#N)cc1	i	-2.3	i	i
Cc1cc(C(=O)CSc2nn(-c3ccccc3)c(=S)s2)c(C)n1Cc1ccco1	nt	i	i	-4.7
CCOC(=O)N1CCN(c2ccccc2O)CC1	nt	i	nt	nt
CCCCCNc1nc2ccccc2nc1NS(=O)(=O)c1cccs1	nt	i	nt	nt
COC(=O)NC(NC(=S)Nc1ccc([N+](=O)[O-])cc1)C(Cl)(Cl)Cl (stereo unspecified)	nt	-2.8	nt	nt
COC(C[C@@H](O)[C@@H](C)[C@H](O)COCc1ccccc1)OC	nt	i	nt	nt
CCCNCC(O)COc1ccccc1C(=O)CCc1ccccc1 (stereo unspecified)	i	i	i	i
Cc1cccc(N(CC(=O)NC2CCCCC2)C(=O)CCCC(=O)Nc2ccccn2)c1	nt	2.2	nt	nt
COc1ccc(NC(=O)c2ccccc2NC(=O)C2CCCO2)cc1 (stereo unspecified)	i	-9	i	i

From PubChem
